Test results taken from ChEMBL document CHEMBL4265974, “Discovery of RG7834: The First-in-Class Selective and Orally Available Small Molecule Hepatitis B Virus Expression Inhibitor with Novel Mechanism of Action” (J Med Chem, 2018).

Key:
[1] = Oral bioavailability in BALB/C mouse at 2 mg/kg administered as single dose by LC-MS/MS analysis; format: ADME, organism-based; conditions: in vivo
Outline: (§1)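 Male BALB/C mice given single doses of 1 mg/kg iv (5% DMSO, 40% PEG400, 55% saline), or 2 or 14.5 mg/kg po (1% RC-591 in water). Blood taken at set times into sodium heparin and plasma separated at 4 °C; livers from po groups taken right after bleeding, rinsed and blotted. Plasma and liver levels measured by LC–MS/MS.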

[2] = Cmax in BALB/C mouse plasma at 14.5 mg/kg, po administered as single dose by LC-MS/MS analysis; format: ADME, organism-based; design: dose 14.5 mg/kg, route oral; outline: as §1
[3] = AUC (0 to t) in BALB/C mouse plasma at 14.5 mg/kg, po administered as single dose by LC-MS/MS analysis; format: ADME, organism-based; conditions: in vivo
[4] = Lipophilicity, log D of the compound; format: physicochemical; conditions: octanol/water
[5] = Oral bioavailability in cynomolgus monkey; format: ADME, organism-based, Macaca fascicularis; conditions: in vivo
[6] = test system: Mus musculus; test: AUC (0 to infinity) in BALB/C mouse plasma at 1 mg/kg, iv administered as single dose by LC-MS/MS analysis; format: ADME, organism-based; design: dose 1 mg/kg, route intravenous, time infinity; conditions: in vivo
[7] = Ratio of AUC (0 to t) in BALB/C mouse liver to plasma at 14.5 mg/kg, po administered as single dose by LC-MS/MS analysis; format: ADME, organism-based; conditions: read-out: Ratio AUC
[8] = Apparent permeability across apical to basolateral side in human Caco2 cells at 10 uM after 1 hr; format: ADME, cell-based; conditions: Caco-2
Outline: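 Caco-2 monolayers; 10 µM compound in pH 7.4 HBSS added to apical side (A→B) or basolateral side (B→A), receiver holding pH 7.4 HBSS with 1% DMSO. Incubated 1 h at 37 °C, 5% CO2, 95% humidity. Drug amounts on both sides measured and permeability calculated for each direction.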

[9] = AUC (0 to t) in BALB/C mouse liver at 14.5 mg/kg, po administered as single dose by LC-MS/MS analysis; format: ADME, organism-based; conditions: in vivo
[10] = Cmax in BALB/C mouse plasma at 2 mg/kg, po administered as single dose by LC-MS/MS analysis; format: ADME, organism-based; design: dose 2 mg/kg, route oral; outline: as §1
[11] = Volume of distribution at steady state in BALB/C mouse at 1 mg/kg, iv by LC-MS/MS analysis; format: ADME, organism-based; conditions: in vivo, read-out: Vdss; outline: as §1
[12] = Cmax in BALB/C mouse plasma at 1 mg/kg, iv administered as single dose by LC-MS/MS analysis; format: ADME, organism-based; design: dose 1 mg/kg, route intravenous; outline: as §1
[13] = Cmax in BALB/C mouse liver at 14.5 mg/kg, po administered as single dose by LC-MS/MS analysis; format: ADME, organism-based; design: dose 14.5 mg/kg, route oral; outline: as §1
[14] = Dissociation constant, pKa of the compound; format: physicochemical
[15] = test system: Mus musculus; test: AUC (0 to infinity) in BALB/C mouse plasma at 2 mg/kg, po administered as single dose by LC-MS/MS analysis; format: ADME, organism-based; design: dose 2 mg/kg, route oral, time infinity; conditions: in vivo

bioavailability [1]: 62%
Cmax [2]: 2040 ng/mL
AUCt [3]: 4366 ng·mL·h
logD [4]: 1.28
bioavailability [5]: 57%
AUC [6]: 398 ng·mL·h
Kp [7]: 4
Papp A→B at 1 h, 10 µM [8]: 12.8 ×10⁻⁶ cm/s
AUCt [9]: 17265 ng·mL·h
Cmax [10]: 322 ng/mL
Vd [11]: 2.07 L/kg
Cmax [12]: 466 ng/mL
Cmax [13]: 11000 ng/mL
pKa [14]: 5.79
AUC [15]: 490 ng·mL·h
Structure (SMILES): COCCCOc1cc2c(cc1OC)-c1cc(=O)c(C(=O)O)cn1[C@H](C(C)C)C2
